Here are results for four molecules from ChEMBL document CHEMBL1123247, “Nucleoside conjugates. 7. Synthesis and antitumor activity of 1-beta-D-arabinofuranosylcytosine conjugates of ether lipids” (J Med Chem, 1986).

Common to all, as to format: functional, Mus musculus
The subject of assay [1] is P388. In words: Antitumor activity against the ip implanted P388 leukemia in mice expressed as optimal dose (1,5,9qd treatment schedule) required to produce greatest increase in life span was determined. Further details: unit: mg/kg. The method, boiled down: (§1)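 P388 leukemia: 1 × 10^6 cells were given ip on day 0 to DBA/2J mice, groups of 6 (23-33 g). Treatment was ip from 24 h after inoculation, vehicle 0.9% NaCl with 0.5% Tween-80. Mice were observed daily until death or 45 days. Median survival T/C was calculated from survivors per NCI protocols, and ILS = (T/C − 1) × 100. Active range means doses giving ILS ≥25%; optimal dose means greatest ILS.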

Assay [2] relates to P388. In words: Antitumor activity was determined against the ip implanted P388 leukemia in mice by percent increase in life span at 133 mg/kg (treatment of 1,5,9qd schedule) dosage. To be noted: route intraperitoneal. The method, boiled down: (§2)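 DBA/2J mice, 23-33 g, in groups of 6, were inoculated ip with 1×10^6 P388 cells on day 0. Dosing was ip from 24 h on the stated schedules, in 0.9% NaCl with 0.5% Tween-80 (sonicated solution or suspension). Survival was followed daily until death or 45 days. Median T/C was calculated from survivors per NCI protocols, with ILS = (T/C − 1) × 100.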

Assay [3] deals with P388. In words: Antitumor activity was determined against the ip implanted P388 leukemia in mice by change in […] at 60 mg/kg (1-5qd treatment schedule) dosage. To be noted: route intraperitoneal. The method, boiled down:
(§3)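 P388 leukemia, 1×10^6 cells implanted ip on day 0 into DBA/2J mice, groups of 6 (wt 23-33 g). Dosing ip started 24 h post-inoculation, vehicle 0.9% NaCl containing 0.5% Tween-80. Animals were observed daily until death or 45 days. Outputs were weight change, median survival T/C from survivors per NCI protocols, and %ILS = (T/C − 1) × 100.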

The subject of assay [4] is P388. In words: Antitumor activity was determined against the ip implanted P388 leukemia in mice by 45-day survivors in mice at 60 mg/kg (1-5qd treatment schedule) dosage. To be noted: route intraperitoneal. An outline of the steps:
as §2

Assay [5] has as its system P388. In words: (§4) Antitumor activity against the ip implanted P388 leukemia in mice expressed as optimal dose (1-5qd treatment schedule) required to produce greatest increase in life span was determined. Further details: unit: mg/kg. An outline of the steps:
as §1

In assay [6] the test system is L1210. The assay can be described thus: Antitumor activity against the ic implanted L1210 lymphoid leukemia in mice expressed as optimal dose (1-5qd treatment schedule) required to produce greatest increase in life span was determined. An outline of the steps: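 DBA/2J mice, groups of 6 (26-32 g), got 1 × 10^5 L1210 cells ic on day 0. Dosing was ip starting 24 h later, as a sonicated solution or suspension in 0.9% NaCl with 0.5% Tween-80, over a wide dose range. Mice were followed daily until death. Median survival T/C was taken from survivors per NCI protocols, and ILS = (T/C − 1) × 100. Active range means doses giving ILS ≥25%; optimal dose means greatest ILS.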

The subject of assay [7] is L1210. In words: Antitumor activity against the ip implanted L1210 leukemia in mice expressed as optimal dose (1 qd treatment schedule) required to produce greatest increase in life span was determined. The method, boiled down: (§5)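 DBA/2J mice, groups of 6 (23-28 g), were inoculated ip with 1 × 10^6 L1210 cells on day 0. Dosing was ip from 24 h, in 0.9% NaCl with 0.5% Tween-80 (sonicated solution or suspension). Mice were observed daily until death or day 45. Median survival T/C followed NCI protocols, and ILS = (T/C − 1) × 100. Active range means doses giving ILS ≥25%; optimal dose means greatest ILS.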

In assay [8] the test system is P388. In words: Antitumor activity was determined against the ip implanted P388 leukemia in mice by 45-day survivors in mice at 133 mg/kg (treatment of 1,5,9qd schedule) dosage. To be noted: route intraperitoneal. An outline of the steps:
as §2

The subject of assay [9] is P388. The assay can be described thus: Antitumor activity was determined against the ip implanted P388 leukemia in mice by percent increase in life span at 60 mg/kg (1-5qd treatment schedule) dosage. To be noted: route intraperitoneal. An outline of the steps: as §2
In assay [10] the test system is P388. The assay can be described thus: Antitumor activity was determined against the ip implanted P388 leukemia in mice by percent median survival rate (treated/control) at 133 mg/kg (treatment of 1,5,9qd schedule) dosage; >45.0/11.0. To be noted: route intraperitoneal. The method, boiled down: as §2
Assay [11] deals with P388. The assay can be described thus: Antitumor activity was determined against the ip implanted P388 leukemia in mice by change in […] at 133 mg/kg (treatment of 1,5,9qd schedule) dosage. The note with it: route intraperitoneal. The method, boiled down:
as §3

For assay [12], the system named is P388. The assay can be described thus: Antitumor activity against ip implanted P388 leukemia in mice expressed as active dose range (1 qd treatment schedule) required to produce increase in life span by >25% was determined; Range is 200-500. An outline of the steps:
as §1

For assay [13], the system named is P388. The assay can be described thus: Antitumor activity against the ip implanted P388 leukemia in mice expressed as optimal dose (1 qd treatment schedule) required to produce greatest increase in life span was determined. The method, boiled down: as §1
In assay [14] the test system is L1210. The assay can be described thus: Antitumor activity against the ip implanted L1210 leukemia in mice expressed as optimal dose (1-5qd treatment schedule) required to produce greatest increase in life span was determined. The method, boiled down:
as §5

The test system of assay [15] is P388. The assay can be described thus: Antitumor activity against ip implanted P388 leukemia in mice expressed as active dose range (1-5qd treatment schedule) required to produce increase in life span by >25% was determined; Range is 40-80. An outline of the steps: as §1
Assay [16] deals with L1210. The assay can be described thus: Antitumor activity was determined against the ip implanted L1210 leukemia in mice by change in […] at 400 mg/kg (treatment of 1qd schedule) dosage. The note with it: route intraperitoneal. The method, boiled down:
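DBA/2J mice, 6 per group (wt 23-28 g), inoculated ip with 1×10^6 L1210 cells on day 0. Treatment was given ip in 0.9% NaCl with 0.5% Tween-80, starting 24 h later. Weight change was taken on day 8. Mice were observed daily until death or 45 days. Median survival T/C and %ILS = (T/C − 1) × 100 came from survivors per NCI protocols, and 45-day survivors were counted.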

The subject of assay [17] is L1210. In words: Antitumor activity was determined against the ip implanted L1210 leukemia in mice by percent increase in life span at 400 mg/kg (treatment of 1qd schedule) dosage. To be noted: route intraperitoneal. An outline of the steps: (§6)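 DBA/2J mice in groups of 6 (wt 23-28 g) were inoculated ip with 1×10^6 L1210 cells on day 0. Dosing was ip from 24 h, in 0.9% NaCl with 0.5% Tween-80 (conjugates sonicated), across a range of doses. Mice were observed daily until death or 45 days. Median T/C was computed from survivors per NCI protocols, and ILS = (T/C − 1)×100.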

Assay [18] relates to P388. The description is as §4. An outline of the steps:
as §1

For assay [19], the system named is L1210. The assay can be described thus: Antitumor activity was determined against the ip implanted L1210 leukemia in mice by 45-day survivors in mice at 400 mg/kg (treatment of 1qd schedule) dosage. To be noted: route intraperitoneal. An outline of the steps:
as §6

Assay [20] has as its system P388. In words: Antitumor activity was determined against the ip implanted P388 leukemia in mice by change in […] at 500 mg/kg (treatment of 1qd schedule) dosage. The note with it: route intraperitoneal. An outline of the steps:
as §3

Assay [21] deals with P388. The assay can be described thus: Antitumor activity was determined against the ip implanted P388 leukemia in mice by 45-day survivors in mice at 500 mg/kg (treatment of 1qd schedule) dosage. To be noted: route intraperitoneal. An outline of the steps: as §2
Assay [22] has as its system P388. The assay can be described thus: Antitumor activity was determined against the ip implanted P388 leukemia in mice by percent increase in life span at 500 mg/kg (treatment of 1qd schedule) dosage. The note with it: route intraperitoneal. An outline of the steps: as §2

Take `CCCCCCCCCCCCCCCC(=O)OC[C@H](COP(=O)(O)OP(=O)(O)OC[C@H]1O[C@@H](n2ccc(N)nc2=O)[C@@H](O)[C@@H]1O)OC(=O)CCCCCCCCCCCCCCC`: the Optimal dose in the assay with P388 [1] is 133 mg; in the assay on P388 [5] it was 60 mg; with L1210 [6] it was 80 mg; in the assay on L1210 [7], 300 mg/kg/day; in the assay on P388 [13] it was 500 mg; with L1210 [14] it was 40 mg. The ILS in the assay on P388 [2] and with P388 [9] was more than 309 throughout. For the same molecule, the figures for the Weight change with P388 [3] and with P388 [11] were -1.92 g mouse-1 and -1.43 g mouse-1, respectively. The figures for the Survivors with P388 [4] and in the assay on P388 [8] were 5 and 4, respectively. This molecule also displayed a T/C in the assay with P388 [10] of more than 45%. Besides, the Active dose range came to 200 mg/kg/day with P388 [12] and 40 mg/kg/day with P388 [15].

`CCCCCCCCCCCCCCCCOCC(COP(=O)(O)OP(=O)(O)OC[C@H]1O[C@@H](n2ccc(N)nc2=O)[C@@H](O)[C@@H]1O)OC(=O)CCCCCCCCCCCCCCC` (mixture of isomers): the Optimal dose stood at 133 mg with P388 [1]; 100 mg in the assay with L1210 [6]; 400 mg/kg/day with L1210 [7]; 60 mg with P388 [18]; 300 mg in the assay on P388 [13]; 80 mg in the assay with L1210 [14]. Moreover, the figures for the ILS with P388 [2] and in the assay on L1210 [17] were more than 309 and 293, respectively. The Weight change in the assay on L1210 [16] is on record as 1.47 g mouse-1; with P388 [11], -0.25 g mouse-1. Further, the results for the Survivors in the assay with P388 [8] and in the assay on L1210 [19] were 4 and 0, respectively. The same molecule showed a T/C in the assay on P388 [10] of more than 45%.

For `CCCCCCCCCCCCCCCCCCOCC(COP(=O)(O)OP(=O)(O)OC[C@H]1O[C@@H](n2ccc(N)nc2=O)[C@@H](O)[C@@H]1O)OC(=O)CCCCCCCCCCCCCCC` (mixture of isomers), the Optimal dose in the assay on P388 [1] was found to be 67 mg; with P388 [5] it was 60 mg; with L1210 [7] it was 400 mg/kg/day; in the assay on P388 [13] it was 500 mg; in the assay on L1210 [14], 100 mg. The Weight change is -0.12 g mouse-1 in the assay with P388 [3], -0.07 g mouse-1 with P388 [20] and -1 g mouse-1 in the assay with L1210 [16]. Further, the Survivors in the assay on P388 [4] is given as 0; in the assay with P388 [21], 4; in the assay on L1210 [19], 0. Besides, the values for the ILS in the assay with P388 [9], in the assay on L1210 [17] and with P388 [22] were 109, 257 and more than 309, respectively. Further, the Active dose range in the assay on P388 [12] was found to be 200 mg/kg/day; with P388 [15], 40 mg/kg/day.

For `Nc1ccn([C@@H]2O[C@H](CO)[C@@H](O)[C@@H]2O)c(=O)n1` [CYTARABINE], the Weight change with P388 [20] turned out to be 0.72 g mouse-1; with L1210 [16], 2.37 g mouse-1. Also, the Optimal dose in the assay on L1210 [6] turned out to be 300 mg; in the assay on L1210 [7] it was 400 mg/kg/day; in the assay on P388 [18] it was 200 mg; in the assay with P388 [13] it was 500 mg; with L1210 [14] it was 200 mg. The values for the ILS in the assay with L1210 [17] and in the assay with P388 [22] were 19 and 36, respectively. Besides, the Survivors in the assay on P388 [21] and with L1210 [19] was 0 throughout.

By T/C is commonly meant the ratio of treated to control.
